Measured values taken from ChEMBL document CHEMBL2384936, “Synthesis and evaluation of antimicrobial activity of hydrazones derived from 3-oxido-1H-imidazole-4-carbohydrazides” (Eur J Med Chem, 2013).
Values after ≈ are worked out from the molar mass of the structure shown. Active and inactive are the calls of the source. The calls are words filed in the database; no cut-off is given here.

Columns and labels:
[1] = tested on: Pseudomonas aeruginosa; test: Antibacterial activity against Pseudomonas aeruginosa NCTC 6249 assessed as growth inhibition at 1 to 600 ug/mL after 18 hrs by broth microdilution method; assay type: functional, organism-based
[2] = tested on: Enterococcus faecalis; test: Antibacterial activity against Enterococcus faecalis ATCC 29212 assessed as growth inhibition at 1 to 600 ug/mL after 18 hrs by broth microdilution method; assay type: functional, organism-based
[3] = tested on: Staphylococcus epidermidis; test: Antibacterial activity against Staphylococcus epidermidis ATCC 12228 assessed as growth inhibition at 1 to 600 ug/mL after 18 hrs by broth microdilution method; assay type: functional, organism-based
[4] = tested on: Staphylococcus aureus; test: Antibacterial activity against Staphylococcus aureus ATCC 6538 assessed as growth inhibition at 1 to 600 ug/mL after 18 hrs by broth microdilution method; assay type: functional, organism-based
Procedure, shortened: (§1)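 Frozen stocks (-80 °C, tryptic soy broth with 15% glycerol); S. aureus subcultured on blood agar and identified by catalase, coagulase and clumping factor. Inoculum at 0.5 McFarland. DMSO-dissolved compounds 1–600 µg/mL in Mueller–Hinton broth, 37 °C 18 h, OD600 read with and without compound. MIC = lowest concentration preventing growth; triplicates, per CLSI.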

[5] = tested on: Proteus vulgaris; test: Antibacterial activity against Proteus vulgaris ATCC 49990 assessed as growth inhibition at 1 to 600 ug/mL after 18 hrs by broth microdilution method; assay type: functional, organism-based
[6] = tested on: Proteus mirabilis; test: Antibacterial activity against Proteus mirabilis ATCC 29906 assessed as growth inhibition at 1 to 600 ug/mL after 18 hrs by broth microdilution method; assay type: functional
[7] = tested on: Escherichia coli; test: Antibacterial activity against Escherichia coli NCTC 8192 assessed as growth inhibition at 1 to 600 ug/mL after 18 hrs by broth microdilution method; assay type: functional, organism-based
[8] = tested on: Candida albicans; test: Antifungal activity against Candida albicans ATCC 10231 assessed as growth inhibition at 1 to 600 ug/mL after 18 hrs by broth microdilution method; assay type: functional, organism-based
[9] = tested on: Staphylococcus aureus; test: Antibacterial activity against Staphylococcus aureus ATCC 29213 assessed as growth inhibition at 1 to 600 ug/mL after 18 hrs by broth microdilution method; assay type: functional, organism-based; procedure, shortened: as §1
[10] = tested on: Escherichia coli; test: Antibacterial activity against Escherichia coli NCTC 8192 assessed as growth inhibition after 18 hrs by broth microdilution method; assay type: functional
Procedure, shortened: (§2)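 Frozen stocks (-80 °C, tryptic soy broth with 15% glycerol); S. aureus subcultured on blood agar and identified by catalase, coagulase and clumping factor. Inoculum at 0.5 McFarland. MIC = lowest concentration preventing growth; triplicates, per CLSI.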

[11] = tested on: Escherichia coli; test: Bactericidal activity against Escherichia coli NCTC 8192 after 18 hrs by broth microdilution method; assay type: functional
Procedure, shortened: (§3)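 Broth microdilution, then contents of wells without visible growth plated onto Mueller–Hinton agar and incubated 35 °C for 18 h. Triplicates, per CLSI.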

[12] = tested on: Staphylococcus aureus; test: Antibacterial activity against Staphylococcus aureus ATCC 6538 assessed as growth inhibition after 18 hrs by broth microdilution method; assay type: functional; conditions: ATCC 6538, 18 h
Procedure, shortened: (§4)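 Broth microdilution in Mueller–Hinton broth with 1–600 µg/mL compound added from DMSO stocks. Inoculum adjusted to 0.5 McFarland. Strains stored at -80 °C and subcultured on blood agar before use. Incubation 37 °C for 18 h with OD600 read. MIC taken as the lowest concentration preventing growth, run in triplicate following CLSI. Vancomycin and oxacillin served as controls.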

[13] = tested on: Staphylococcus aureus; test: Bactericidal activity against Staphylococcus aureus ATCC 29213 after 18 hrs by broth microdilution method; assay type: functional; conditions: ATCC 29213, 18 h; procedure, shortened: as §3
[14] = tested on: Staphylococcus aureus; test: Antibacterial activity against Staphylococcus aureus ATCC 29213 assessed as growth inhibition after 18 hrs by broth microdilution method; assay type: functional; conditions: ATCC 29213, 18 h; procedure, shortened: as §4
[15] = tested on: Staphylococcus epidermidis; test: Antibacterial activity against Staphylococcus epidermidis ATCC 12228 assessed as growth inhibition after 18 hrs by broth microdilution method; assay type: functional; conditions: ATCC 12228, 18 h; procedure, shortened: as §2
[16] = tested on: Staphylococcus epidermidis; test: Bactericidal activity against Staphylococcus epidermidis ATCC 12228 after 18 hrs by broth microdilution method; assay type: functional; conditions: ATCC 12228, 18 h; procedure, shortened: as §3
[17] = tested on: Staphylococcus aureus; test: Bactericidal activity against Staphylococcus aureus ATCC 6538 after 18 hrs by broth microdilution method; assay type: functional; conditions: ATCC 6538, 18 h; procedure, shortened: as §3
[18] = tested on: Staphylococcus aureus; test: Bactericidal activity against Staphylococcus aureus isolate C19 derived from naso-pharynx after 18 hrs by broth microdilution method; assay type: functional; conditions: isolate C19, 18 h; procedure, shortened: as §3
[19] = tested on: Staphylococcus aureus; test: Antibacterial activity against Staphylococcus aureus isolate F1 derived from ulcer and furuncle assessed as growth inhibition after 18 hrs by broth microdilution method; assay type: functional; conditions: isolate F1, 18 h; procedure, shortened: as §2
[20] = tested on: Staphylococcus aureus; test: Antibacterial activity against Staphylococcus aureus isolate D15 derived from bone assessed as growth inhibition after 18 hrs by broth microdilution method; assay type: functional; conditions: isolate D15, 18 h; procedure, shortened: as §2
[21] = tested on: Staphylococcus aureus; test: Bactericidal activity against Staphylococcus aureus isolate C8 derived from naso-pharynx after 18 hrs by broth microdilution method; assay type: functional; conditions: isolate C8, 18 h; procedure, shortened: as §3
[22] = tested on: Staphylococcus aureus; test: Bactericidal activity against Staphylococcus aureus isolate D20 derived from bone after 18 hrs by broth microdilution method; assay type: functional; conditions: isolate D20, 18 h; procedure, shortened: as §3
[23] = tested on: Staphylococcus aureus; test: Bactericidal activity against Staphylococcus aureus isolate F1 derived from ulcer and furuncle after 18 hrs by broth microdilution method; assay type: functional; conditions: isolate F1, 18 h; procedure, shortened: as §3
[24] = tested on: Staphylococcus aureus; test: Antibacterial activity against Staphylococcus aureus isolate F12 derived from ulcer and furuncle assessed as growth inhibition after 18 hrs by broth microdilution method; assay type: functional; conditions: isolate F12, 18 h; procedure, shortened: as §2
[25] = tested on: Staphylococcus aureus; test: Bactericidal activity against Staphylococcus aureus isolate D14 derived from bone after 18 hrs by broth microdilution method; assay type: functional; conditions: isolate D14, 18 h; procedure, shortened: as §3
[26] = tested on: Staphylococcus aureus; test: Bactericidal activity against Staphylococcus aureus isolate C7 derived from naso-pharynx after 18 hrs by broth microdilution method; assay type: functional; conditions: isolate C7, 18 h; procedure, shortened: as §3
[27] = tested on: Staphylococcus aureus; test: Antibacterial activity against Staphylococcus aureus isolate C7 derived from naso-pharynx assessed as growth inhibition after 18 hrs by broth microdilution method; assay type: functional; conditions: isolate C7, 18 h; procedure, shortened: as §2
[28] = tested on: Staphylococcus aureus; test: Bactericidal activity against Staphylococcus aureus isolate D15 derived from bone after 18 hrs by broth microdilution method; assay type: functional; conditions: isolate D15, 18 h; procedure, shortened: as §3
[29] = tested on: Staphylococcus aureus; test: Bactericidal activity against Staphylococcus aureus isolate D12 derived from ulcer and furuncle after 18 hrs by broth microdilution method; assay type: functional; conditions: isolate D12, 18 h; procedure, shortened: as §3
[30] = tested on: Staphylococcus aureus; test: Antibacterial activity against Staphylococcus aureus isolate C4 derived from naso-pharynx assessed as growth inhibition after 18 hrs by broth microdilution method; assay type: functional; conditions: isolate C4, 18 h; procedure, shortened: as §2
[31] = tested on: Staphylococcus aureus; test: Antibacterial activity against Staphylococcus aureus isolate F7 derived from ulcer and furuncle assessed as growth inhibition after 18 hrs by broth microdilution method; assay type: functional; conditions: isolate F7, 18 h; procedure, shortened: as §2
[32] = tested on: Staphylococcus aureus; test: Antibacterial activity against Staphylococcus aureus isolate D12 derived from ulcer and furuncle assessed as growth inhibition after 18 hrs by broth microdilution method; assay type: functional; conditions: isolate D12, 18 h; procedure, shortened: as §2
[33] = tested on: Staphylococcus aureus; test: Antibacterial activity against Staphylococcus aureus isolate D17 derived from bone assessed as growth inhibition after 18 hrs by broth microdilution method; assay type: functional; conditions: isolate D17, 18 h; procedure, shortened: as §2
[34] = tested on: Staphylococcus aureus; test: Antibacterial activity against Staphylococcus aureus isolate C8 derived from naso-pharynx assessed as growth inhibition after 18 hrs by broth microdilution method; assay type: functional; conditions: isolate C8, 18 h; procedure, shortened: as §2
[35] = tested on: Staphylococcus aureus; test: Bactericidal activity against Staphylococcus aureus isolate F7 derived from ulcer and furuncle after 18 hrs by broth microdilution method; assay type: functional; conditions: isolate F7, 18 h; procedure, shortened: as §3
[36] = tested on: Staphylococcus aureus; test: Antibacterial activity against Staphylococcus aureus isolate D20 derived from bone assessed as growth inhibition after 18 hrs by broth microdilution method; assay type: functional; conditions: isolate D20, 18 h; procedure, shortened: as §2
[37] = tested on: Staphylococcus aureus; test: Antibacterial activity against Staphylococcus aureus isolate D14 derived from bone assessed as growth inhibition after 18 hrs by broth microdilution method; assay type: functional; conditions: isolate D14, 18 h; procedure, shortened: as §2
[38] = tested on: Staphylococcus aureus; test: Bactericidal activity against Staphylococcus aureus isolate F12 derived from ulcer and furuncle after 18 hrs by broth microdilution method; assay type: functional; conditions: isolate F12, 18 h; procedure, shortened: as §3
[39] = tested on: Staphylococcus aureus; test: Bactericidal activity against Staphylococcus aureus isolate D17 derived from bone after 18 hrs by broth microdilution method; assay type: functional; conditions: isolate D17, 18 h; procedure, shortened: as §3
[40] = tested on: Staphylococcus aureus; test: Bactericidal activity against Staphylococcus aureus isolate C4 derived from naso-pharynx after 18 hrs by broth microdilution method; assay type: functional; conditions: isolate C4, 18 h; procedure, shortened: as §3
[41] = tested on: Staphylococcus aureus; test: Antibacterial activity against Staphylococcus aureus isolate C19 derived from naso-pharynx assessed as growth inhibition after 18 hrs by broth microdilution method; assay type: functional; conditions: isolate C19, 18 h; procedure, shortened: as §2

Cc1c(C(=O)N/N=C/c2ccc([N+](=O)[O-])cc2)[n+]([O-])cn1Cc1ccccc1
Activity [1]: inactive
Activity [2]: inactive
Activity [3]: inactive
Activity [4]: inactive
Activity [5]: inactive
Activity [6]: inactive
Activity [7]: inactive
Activity [8]: inactive
Activity [9]: inactive

Cc1c(C(=O)NN=C2CCCCC2)[n+]([O-])cn1Cc1ccccc1
Activity [1]: inactive
Activity [2]: inactive
Activity [3]: inactive
Activity [4]: inactive
Activity [5]: inactive
Activity [6]: inactive
Activity [7]: inactive
Activity [8]: inactive
Activity [9]: inactive

O=C1CN(/N=C/c2ccc([N+](=O)[O-])o2)C(=O)N1 [NITROFURANTOIN]
MIC ([10]; NCTC 8192, 18 h): 16 µg/mL (≈ 67.2 µM)
MBC ([11]; NCTC 8192, 18 h): 32 µg/mL (≈ 134 µM)
MIC [12]: 16 µg/mL (≈ 67.2 µM)
MBC [13]: 32 µg/mL (≈ 134 µM)
MIC [14]: 16 µg/mL (≈ 67.2 µM)
MIC [15]: 8 µg/mL (≈ 33.6 µM)
MBC [16]: 32 µg/mL (≈ 134 µM)
MBC [17]: 32 µg/mL (≈ 134 µM)

C/C(=N\NC(=O)c1c(C)n(Cc2ccccc2)c[n+]1[O-])c1ccccc1
Activity [1]: inactive
Activity [2]: inactive
Activity [3]: inactive
Activity [4]: inactive
Activity [5]: inactive
Activity [6]: inactive
Activity [7]: inactive
Activity [8]: inactive
Activity [9]: inactive

Cc1onc(-c2ccccc2)c1C(=O)N[C@@H]1C(=O)N2[C@@H]1SC(C)(C)[C@@H]2C(=O)O [OXACILLIN]
MBC [18]: 0.2 µg/mL (≈ 0.498 µM)
MIC [19]: 0.8 µg/mL (≈ 1.99 µM)
MIC [20]: 75 µg/mL (≈ 187 µM)
MBC [21]: 1.5 µg/mL (≈ 3.74 µM)
MBC [22]: 0.4 µg/mL (≈ 0.996 µM)
MBC [23]: 0.8 µg/mL (≈ 1.99 µM)
MIC [24]: 0.2 µg/mL (≈ 0.498 µM)
MBC [25]: 0.2 µg/mL (≈ 0.498 µM)
MIC [10]: inactive
MBC [26]: 0.4 µg/mL (≈ 0.996 µM)
MIC [27]: 0.2 µg/mL (≈ 0.498 µM)
MBC [28]: 150 µg/mL (≈ 374 µM)
MBC [29]: 0.4 µg/mL (≈ 0.996 µM)
MBC [11]: inactive
MIC [30]: 0.4 µg/mL (≈ 0.996 µM)
MIC [12]: 0.2 µg/mL (≈ 0.498 µM)
MIC [31]: 0.2 µg/mL (≈ 0.498 µM)
MIC [32]: 0.2 µg/mL (≈ 0.498 µM)
MIC [33]: 75 µg/mL (≈ 187 µM)
MBC [13]: 0.2 µg/mL (≈ 0.498 µM)
MIC [14]: 0.2 µg/mL (≈ 0.498 µM)
MIC [15]: 0.2 µg/mL (≈ 0.498 µM)
MIC [34]: 1.5 µg/mL (≈ 3.74 µM)
MBC [16]: 0.2 µg/mL (≈ 0.498 µM)
MBC [35]: 0.2 µg/mL (≈ 0.498 µM)
MIC [36]: 0.4 µg/mL (≈ 0.996 µM)
MIC [37]: 0.2 µg/mL (≈ 0.498 µM)
MBC [38]: 0.4 µg/mL (≈ 0.996 µM)
MBC [39]: 150 µg/mL (≈ 374 µM)
MBC [40]: 0.4 µg/mL (≈ 0.996 µM)
MBC [17]: 0.2 µg/mL (≈ 0.498 µM)
MIC [41]: 0.2 µg/mL (≈ 0.498 µM)

Cc1c(C(=O)N/N=C/c2ccco2)[n+]([O-])cn1Cc1ccccc1
Activity [1]: inactive
Activity [2]: inactive
Activity [3]: inactive
Activity [4]: inactive
Activity [5]: inactive
Activity [6]: inactive
Activity [7]: inactive
Activity [8]: inactive
Activity [9]: inactive
